Fewer inactive variants are shown than the library holds. Where only a bound is given, the exact number is not on record here.

B1: tRNA (parent)
chain: GUUCCGUUGGCGUAAUGGUAACGCGUCUCCCUCCUAAGGAGAAGACUGCGGGUUCGAGUCCCGUACGGAACG

Variants of B1 are the subject of the data set. The experiment in a line: yeast fitness relative to wild type (ratio to wild type); higher = fitter; tRNA-Arg(CCU), competitive growth, 37 C, YPD. In short, it runs like this: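 Changes in genotype frequencies gave Darwinian fitness relative to wild type. Frequencies were read by 100-nucleotide paired-end sequencing of gene amplicons before and after pooled Saccharomyces cerevisiae strains, carrying tRNA-Arg(CCU) gene variants at the native locus, were competed in YPD at 37°C for 24 hours in six replicates. A genotype was kept only with ≥ 100 starting reads, and estimates < 0.5 were set to 0.5.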
With C22G C31U A65G, the yeast fitness was 0.867. With G9A G10A C60U A69C, the yeast fitness was 0.618. In the case of C34G A45C A57C it was 0.514.

C24G C29U G38C: the yeast fitness turned out to be 0.62. Take G9A A21U C24U C29U C49U: the yeast fitness is ≤ 0.5. As for U2G C22U C24G G63A A69C, the yeast fitness is ≤ 0.5. In the case of G12A C49A G52C it was ≤ 0.5; in that of C24G G38C G50C, ≤ 0.5. As for U3A A21C C24G C61U, the figure is ≤ 0.5; as for C11U G63C C66U, ≤ 0.5.

As for C5U C55U G56C, the yeast fitness is 0.746.

Consider C5G U8C C55G, for which the yeast fitness is ≤ 0.5. As for C24U U32C A43U, the figure is 0.768; as for G6A C49U C55U, 0.561; as for C5G C24G G41C, ≤ 0.5. As for A20G A37G G44A, the figure is 0.658; as for G52A C55G A69U, ≤ 0.5. For G23A C24G U32G, the yeast fitness was found to be 0.609. Turning to C5U A14C C29U C33A C49U C55G, the yeast fitness is ≤ 0.5. For U16C A20C C27U, the yeast fitness amounted to 0.662. In the case of C11U G38A C60U G67C it was ≤ 0.5. In the case of A21C U32C C46U it was 0.849; in that of C5U U8C A36G C60A, ≤ 0.5.

Turning to A20U U28C C49U, the yeast fitness was determined as 0.61. As to C5U G17C A43C C49G, the yeast fitness is ≤ 0.5. Consider C60G C66G A69U, for which the yeast fitness is ≤ 0.5. For the variant G6C C11U U19C C22A U35C A69U, the yeast fitness was ≤ 0.5. As for C24U C29U A42G U59A C61U, the figure is ≤ 0.5; as for G39C C46U C62U C66G, ≤ 0.5. In the case of C5U C11U G25C, the yeast fitness is 0.694.

In the case of U2G U8C U26C G56A, the yeast fitness was ≤ 0.5. Consider C4U A42C G63C, for which the yeast fitness was determined as 0.522.

Take C4U C30U A69U: the yeast fitness was determined as 0.736. As for C5U G6A A15U C31U U32C G67C, the figure is ≤ 0.5. Regarding C5U A45U G56A, the yeast fitness came to 0.715. As for C24G C49A U53A G67A, the figure is ≤ 0.5; as for A15G C22U A36U C62U, ≤ 0.5.

With A21U U28C C31U, the yeast fitness was found to be 0.637. As for C30A A37C A43U, the figure is 0.608. As to A37U G51A, the yeast fitness was 0.57. As to C5U C62A, the yeast fitness turned out to be 0.649.

As to G9A A15G A42C C62U, the yeast fitness is ≤ 0.5.

Take C5A U26A C31A C49U: the yeast fitness was ≤ 0.5.

Consider U19G C30A A43U, for which the yeast fitness was 0.601. As for A20C A42C G58C, the figure is 0.52. For the variant A14U G25C A45G A69U, the yeast fitness is ≤ 0.5.

As to C5G U16A U19G A20C C27U C29U C30U A70U, the yeast fitness is ≤ 0.5. Take A15U G25A G44C G52A: the yeast fitness was ≤ 0.5. In the case of A15G C61U A65U C66U it was ≤ 0.5.

Turning to G50C G63A, the yeast fitness is 0.773. As for U32C A42C G44A U53A, the figure is ≤ 0.5; as for C24A C27U, 0.702; as for G9A G12C C31A C33G A45G G67U, ≤ 0.5. Regarding C5G U28G G38C C62G C66U, the yeast fitness is ≤ 0.5. As for A20C C66A, the figure is 0.697; as for G17A U32C U54C C60G, ≤ 0.5. With G25A G41C A57U, the yeast fitness amounted to 0.649.

Regarding C4G G18C A57U, the yeast fitness is ≤ 0.5. As for C33U A37C, the figure is 0.556; as for U19A C29G, 0.685; as for U26C C46G G63A, ≤ 0.5. Consider U8A A40G A42U A45U U59G G68A, for which the yeast fitness is ≤ 0.5.

Turning to G38A A45G G52A C61G, the yeast fitness amounted to 0.679. In the case of U26C A36C A65U G68A it was ≤ 0.5; in that of C24A C33G A40C C55U G67A, ≤ 0.5. As for C29G G56A, the figure is 0.632. For the variant G12A G68A, the yeast fitness was 0.771.

A20U C34G A42G A43U G63A A65G: the yeast fitness is ≤ 0.5. In the case of G6A G18C A37C C62A it was 0.604.

Regarding C4U A14C G68C, the yeast fitness is ≤ 0.5. With C22G C24A G68C, the yeast fitness was ≤ 0.5. On to G25A C33U A45U C60G, for which the yeast fitness is ≤ 0.5. On to C5U U28C C33G G38A U64G, for which the yeast fitness was ≤ 0.5. As for U32G G48A, the figure is 0.616; as for U7C G12A U13C U26C C61U G63A, 0.596.

Turning to A15C C22G A57C G63C C66U, the yeast fitness was ≤ 0.5. Turning to C31A A65G, the yeast fitness turned out to be 0.732.

U7A U13A A69C: the yeast fitness is ≤ 0.5. As to U2C U47C A70U, the yeast fitness is 0.808. In the case of G6C G17C C27U A40U C60U it was ≤ 0.5; in that of U2G C22U A40U, ≤ 0.5; in that of A14U U32C U53A C55A, ≤ 0.5. In the case of G56C G68C, the yeast fitness was 0.716.

With U8C G12A A21U A70U, the yeast fitness is ≤ 0.5. In the case of A21U C22U A43C C49A, the yeast fitness came to 0.595.

As to C5G U13A C31G G50A A65G, the yeast fitness is ≤ 0.5. For G6A C11U U13C A43G G52A G67A, the yeast fitness is ≤ 0.5. As for G6C A42G U53C C62U, the figure is ≤ 0.5. In the case of U7A G9C C30U C34G it was ≤ 0.5; in that of C11A U19A C55A C61U, 0.605; in that of C46U A65G, 0.877. On to G18C A42C U54A, for which the yeast fitness was ≤ 0.5.

As to C24G G48A A57G, the yeast fitness was ≤ 0.5. For G23U C24G C27U A69C, the yeast fitness was ≤ 0.5. Turning to U7C C61U, the yeast fitness amounted to 0.959.

With C4A C31G C55A, the yeast fitness was determined as 0.534. As for C34A G56C G58A G63C A65U, the figure is ≤ 0.5. As for U53C A65U, the figure is 0.788. As for A43C C49U C62G, the figure is 0.561; as for G10C A15U C29G C46U G51C, ≤ 0.5.

Take C4U C22U C34A: the yeast fitness was 0.548. As for U16A A21C, the yeast fitness was determined as 0.686. Regarding C5A A42C, the yeast fitness is 0.842.

In the case of C4U A40U C66U, the yeast fitness amounted to 0.762. In the case of A15C A45G C55U it was ≤ 0.5. Consider A14U G18C U35G C49A G68A, for which the yeast fitness turned out to be 0.59. Take G6C C11G C22U A69C: the yeast fitness was ≤ 0.5. On to C29G C46G, for which the yeast fitness came to 0.687. In the case of C24A A37C G38A G58C G63C it was ≤ 0.5; in that of C24G A37G G52C U64C, 0.602; in that of C5G U19C U54C A69U, ≤ 0.5.

In the case of A21G C22U, the yeast fitness is 0.683. For the variant U2A C24A, the yeast fitness came to 0.662. As to C5G G10A A20U U26C U35C C49A G56A U64A, the yeast fitness is ≤ 0.5. As for C5G G18C, the yeast fitness was 0.733. Turning to C11G A21C C22G C30G A45U, the yeast fitness came out at 0.558. For C30A C31G G67C, the yeast fitness was found to be 0.546. As to U2G C5A G12A C55G, the yeast fitness was ≤ 0.5. As for C27G C46A C49G, the yeast fitness stood at 0.704. Take C5U U16A G23A C49U: the yeast fitness was ≤ 0.5. In the case of U16A G23C C29G G50A A65G it was 0.751; in that of G10C C24G C46U, 0.702; in that of U19C C31U C33G G41A C55U C61A, ≤ 0.5. C29U G56C: the yeast fitness stood at 0.595. As for U8C A15C U32A A70C, the yeast fitness is ≤ 0.5. As for C24G A40C U47A A69G, the figure is ≤ 0.5. As for A14C U16C A40U G51C A69C, the figure is 0.639; as for A20U C34G A42G A43U G67A, ≤ 0.5. Consider U13A C30G C61U G68A, for which the yeast fitness was ≤ 0.5. Turning to C11G C29G C31G U54C U64A, the yeast fitness was ≤ 0.5.

As for G39A C49G A69U, the yeast fitness was ≤ 0.5.

For the variant C22U G23A, the yeast fitness stood at 0.591. Regarding C11U U47C, the yeast fitness is 1.04.

On to A14U C27U C29G C31U, for which the yeast fitness is ≤ 0.5. In the case of A45C C46G, the yeast fitness stood at 1.01. In the case of C22U U26A C49U A65U it was ≤ 0.5. In the case of C24U A43U U47C it was 0.794; in that of C4G G41C, 0.834; in that of C5A C24U G25C C30G, ≤ 0.5. As for A21U, the figure is 0.861; as for C5G G56C A65U, ≤ 0.5; as for C24A C29G A43C C60U, 0.648. In the case of G18A C24U C30U C34U U54A, the yeast fitness turned out to be 0.531. With G25C A45C C46A, the yeast fitness amounted to 0.991. In the case of U13G A21U it was 1.09; in that of G39C G44C A65C, ≤ 0.5; in that of C11U G18A A43U, 0.533. Regarding C29A C31G C60A, the yeast fitness stood at 0.656. With C49U U53A C66U A70U, the yeast fitness is ≤ 0.5. For the variant C24U G38C G52C, the yeast fitness was ≤ 0.5. Regarding C4U G6A C31U C34U, the yeast fitness is ≤ 0.5. With C34G G48C C66U, the yeast fitness came out at 0.562. Take C24G C55A A70C: the yeast fitness was ≤ 0.5. As for C30A C34U G58C, the figure is ≤ 0.5; as for A15C G18C A40U, ≤ 0.5; as for G9A C29A G48A, ≤ 0.5. Consider G6A C29A C30G C61U A70G, for which the yeast fitness was ≤ 0.5. In the case of A20G A69C, the yeast fitness turned out to be 0.916. In the case of G17A C24U C46U C60A it was ≤ 0.5; in that of U8A U19C C31A U35G A43G U47C G52U G67A, ≤ 0.5. In the case of C4U U59C A69C it was 0.772. In the case of A20C C31G G58C it was 0.92. U16G C34U C46G U59A: the yeast fitness is ≤ 0.5. As for A40G U47A, the figure is 0.848. As for U2C C5G A45C A69U, the figure is 0.549. Take A43G U47G C55G: the yeast fitness stood at 0.636. With A15U C24G A65U, the yeast fitness is ≤ 0.5.

The values above are taken from the RNAGym collection of RNA variant scans (doi:10.1126/science.aae0568).
